# Bioassay records: PubChem BioAssay, Johns Hopkins Ion Channel Center
# Sampled rows, rich in hits. Any-hit rate of the full collection: about 3.7%.
# KCNQ1 act: human KCNQ1 channel potentiation or activation; CHO-K1 KCNQ1, thallium flux FluxOR fluorescence; hits give high values; B-score at 10 µM; P51787; actives 0.35% (n = 310,000);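 active = fluorescence ratio B-score, a plate-corrected score, at least three library SD, with initial intensity B-score within 5 SD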
#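 Assay system: CHO-K1 cells stably expressing KCNQ1. Medium: assay buffer for compound exposure, DMSO matched across wells. Timing: 37 °C overnight plating, 90-min dark dye load, 20-min compound pretreatment. Signal: kinetic FluxOR fluorescence, 10 s baseline plus 110 s post-stimulus.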
# KCNK3 block: human KCNK3 channel inhibition, primary screen | O14649 | actives 0.84% (n = 340,000) | CHO-KCNK3 thallium flux, FluxOR fluorescence; hits give low values | B-score at 10 µM;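 active = B-score under library mean minus 4 SD, starting fluorescence ratio at most library mean plus 5 SD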;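 also: more negative B-score means stronger inhibition of thallium flux through KCNK3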
# hERG rescue: hERG (human) protection from proarrhythmic block; activation (rescue from dofetilide block), less the hit threshold, % at 10 µM; actives 0.51% (n = 310,000); Q12809; CHO-hERG, FluxOR thallium flux, dofetilide IC70 present;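 active = activation above the mean of controls blocked by dofetilide plus 5 SD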;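 also: thallium influx through hERG after potassium depolarization seen as dye fluorescence rise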
# Target sequence (Q12809 whole entry, looked up): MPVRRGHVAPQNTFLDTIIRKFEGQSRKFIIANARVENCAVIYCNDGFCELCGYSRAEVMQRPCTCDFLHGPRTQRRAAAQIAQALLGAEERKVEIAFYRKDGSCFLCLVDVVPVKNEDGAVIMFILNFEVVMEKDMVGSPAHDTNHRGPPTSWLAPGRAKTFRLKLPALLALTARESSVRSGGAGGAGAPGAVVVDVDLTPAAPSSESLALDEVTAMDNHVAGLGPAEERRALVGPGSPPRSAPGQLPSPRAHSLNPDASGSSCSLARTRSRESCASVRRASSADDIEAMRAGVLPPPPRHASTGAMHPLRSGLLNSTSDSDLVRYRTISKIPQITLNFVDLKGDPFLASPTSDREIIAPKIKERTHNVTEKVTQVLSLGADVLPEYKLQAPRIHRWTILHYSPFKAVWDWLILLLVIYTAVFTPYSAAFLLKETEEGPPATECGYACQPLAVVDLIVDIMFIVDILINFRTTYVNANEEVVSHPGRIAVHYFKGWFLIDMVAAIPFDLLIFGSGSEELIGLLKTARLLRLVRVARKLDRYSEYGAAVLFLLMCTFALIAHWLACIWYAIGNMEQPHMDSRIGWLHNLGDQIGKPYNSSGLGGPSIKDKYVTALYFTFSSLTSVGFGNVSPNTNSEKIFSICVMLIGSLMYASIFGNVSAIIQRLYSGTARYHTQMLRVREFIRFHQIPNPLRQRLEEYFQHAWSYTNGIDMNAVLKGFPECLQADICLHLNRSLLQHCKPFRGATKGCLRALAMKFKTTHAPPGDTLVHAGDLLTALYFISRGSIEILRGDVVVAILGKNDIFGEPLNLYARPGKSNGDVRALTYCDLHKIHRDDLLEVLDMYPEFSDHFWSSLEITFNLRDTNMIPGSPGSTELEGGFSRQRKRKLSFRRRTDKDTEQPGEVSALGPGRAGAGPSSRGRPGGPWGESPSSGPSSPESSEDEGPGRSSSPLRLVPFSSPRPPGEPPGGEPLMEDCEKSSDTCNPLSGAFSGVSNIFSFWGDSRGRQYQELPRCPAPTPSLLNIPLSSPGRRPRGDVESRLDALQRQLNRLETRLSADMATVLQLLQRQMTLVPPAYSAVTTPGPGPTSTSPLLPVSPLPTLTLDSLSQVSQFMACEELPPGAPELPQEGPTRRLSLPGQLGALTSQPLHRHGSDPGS
# Kir21 block: blocks the mouse Kir2.1 inward-rectifier potassium channel; AID 1672; B-score at 10 µM; HEK293-Kir2.1, FluxOR thallium flux fluorescence; hits give low values; actives 0.85% (n = 310,000);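 active = fluorescence ratio B-score at or below minus 3 SD of library scores, with starting-brightness B-score within 2 SD, cut at about -4.2 in these data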;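 also: channel flux triggered by added potassium and thallium sulfate stimulus; B-score of peak minus minimum fluorescence over baseline after thallium stimulus; more negative B-score means stronger Kir2.1 block with less thallium influx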
# KCNQ1 block: inhibitors of human KCNQ1 potassium channel | B-score at 10 µM | P51787 | AID 2642 | actives 1.3% (n = 310,000) | CHO-K1 KCNQ1, FluxOR thallium flux fluorescence; hits give high values;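 active = compounds whose thallium flux B-score, printed positive for inhibition, exceeds three library SD while starting fluorescence stays within three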;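 also: channel opened by potassium depolarization with thallium stimulus after 20 min compound exposure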
# KCNK9 block: blocks the human KCNK9 two-pore domain potassium channel; HEK293 KCNK9, FluxOR thallium flux fluorescence; hits give low values; B-score at 10 µM; actives 1.2% (n = 310,000); AID 488922;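 active = ratio B-score over 3 SD below the library mean, with starting fluorescence within 5 SD of its mean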;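 also: negative B-score means less thallium flux so channel inhibition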
# Hits are given with their value; 0 = inactive; - = no result shown; ! = a repeat was not active.
SMILES,KCNQ1 act,KCNK3 block,hERG rescue,Kir21 block,KCNQ1 block,KCNK9 block
Cc1ccc(NC(=S)N(CCCN2CCCC2)Cc2cccn2Cc2ccc(Cl)cc2)cc1Cl,0,0,0,0,7,0
COc1ccc(Nc2ccnc(Nc3ccc(OC)cc3)n2)cc1,0,0,0,-6.5,0,0
O=C1CC(c2ccc(O)c(O)c2)Oc2c1ccc(O)c2O (centres undefined),-,0,-,-,-,-
COCCN1C(=S)N[C@@H](c2cccc(F)c2)C(C(=O)OC)=C1C,0,-,0,-6.8,0,0
COc1ccccc1N1CCN(/N=C/c2cc(Br)ccc2F)CC1,0,0,0,0,9,0
CCCN1C(=O)/C(=C\C=C2\N(CC)c3ccccc3C2(C)C)SC1=S,0,0,0,0,9,0
OC(COCc1ccc(Cl)cc1)CN1CCN(CC(O)COCc2ccc(Cl)cc2)CC1 (centres undefined),0,0,0,-4.9,0,0
CCC1CCCCN1c1nc(-c2cccc(OC)c2O)nc2ccccc12 (centres undefined),0,0,0,0,0,-7.6
O=C(/C=C/c1ccc(F)cc1)Nc1cccc(S(=O)(=O)N2CCOCC2)c1,-,0,-,-,-,-
Cc1cccc(N2CCN(S(=O)(=O)c3ccc4c(c3)CC(C)N4C(=O)C3CC3)CC2)c1C (centres undefined),0,0,0,0,6,0
Cc1cn(C2OC(COC(=O)c3ccccc3)C(O)C2O)c(=O)[nH]c1=O (centres undefined),0,0,0,0,0,0
COc1ccccc1N1CCN(S(=O)(=O)CC23CCC(CC2=O)C3(C)C)CC1 (centres undefined),0,0,0,0,0,0
CCOC(=O)C1=C(C)N=C2SC(C(=O)OC)=CC(=O)N2C1c1ccc(F)cc1 (centres undefined),0,0,0,-5.37,0,0
Fc1ccc([C@@H]2CCNC[C@H]2COc2ccc3c(c2)OCO3)cc1,0,0,0,-6.5,0,0
Cn1nc(-c2ccc(Cl)cc2)c2cc(C(=O)N3CCN(c4ccccn4)CC3)sc21,0,-12.7,0,0,0,0
CC(CCC(=O)O)C1CC[C@@]2(C)C3C(=O)CC4C(C)(C)C(O)CC[C@]4(C)C3C(=O)C[C@]12C (some centres undefined),0,0,0,0,0,0
CSc1nnc2n(C)c3c(c(=O)n12)C1(CCCC1)Cc1ccccc1-3,0,0,0,0,0,-7.17
Cc1ccc(/C=C/C2=NN(Cc3ccccc3Cl)C(=O)CC2)cc1,0,0,0,0,11,0
CC(OC(=O)CCN=C1NS(=O)(=O)c2ccccc21)C(=O)Nc1ccc(S(N)(=O)=O)cc1 (centres undefined),-,0,-,-,-,-
Cc1ccc(-n2nc(C)c(C(=O)Nc3cccc(C(=O)NC4CC4)c3)n2)c(C)c1,-,0,-,-,-,-
COc1cc(NC(=O)c2cc([N+](=O)[O-])ccc2NC(=O)CN2CCN(c3ccccn3)CC2)cc(OC)c1,0,0,0,0,0,0
CCOC(=O)C1C(=O)C=C(c2ccc(C)cc2)CC1c1cccc([N+](=O)[O-])c1 (centres undefined),0,0,0,0,0,0
O=C(CN1CCCC(O)C1)N1c2ccccc2Sc2ccc(C(F)(F)F)cc21 (centres undefined),0,0,0,0,0,0
C=CCC1(CC=C)CCCN1C(=O)c1cc(COc2ccc(C)nc2)on1,0,0,0,0,8,0
Cc1cccc(CSc2nnc(CCNC(=O)OC(C)(C)C)o2)c1,0,0,0,-6.8,0,0
SMILES,KCNQ1 act,KCNK3 block,hERG rescue,Kir21 block,KCNQ1 block,KCNK9 block
CCCCC1(Cc2ccc([N+](=O)[O-])cc2)C(=O)N(c2ccccc2)N(c2ccccc2)C1=O,0,0,0,0,8,0
COc1cc(C)c(NC(=S)Nc2ccc(Cl)c(Cl)c2)cc1OC,0,0,0,0,6,0
Cc1ccc(C(=O)N(Cc2nc(-c3ccc(C)cc3)no2)C(C)C)cc1,0,0,0,0,0,0
COC(=O)C1=C(C)N(CC2CC2)C(=NCc2cccc(Cl)c2)N[C@H]1c1ccccc1,0,0,0,-4.6,0,0
Cc1ccc(C2Cc3cc(O)c(O)cc3CN2)cc1 (centres undefined),0,0,0,-7.5,0,0
COc1cc(OC)c(NC(=S)Nc2cc(Cl)cc(Cl)c2)cc1Cl,0,0,0,0,10,0
CN(C)c1ccc(C(=O)OCC(=O)c2ccc[nH]2)cc1,-,0,-,-,-,-
CCC1(c2ccc(Cl)cc2)NC(=S)N(c2ccccc2)N1 (centres undefined),40,0,49,0,0,0
Cc1c(C(=O)N2CCN(S(=O)(=O)c3cc(F)ccc3F)CC2)oc2ccccc12,-,0,-,-,-,-
CN(C)c1ccc(/C=N/Nc2nncc3ccccc23)cc1,0,0,0,0,0,0
CCOc1ccc(OCC)c(NC(=O)CCCN2C(=O)c3cccnc3C2=O)c1,0,0,7.5,0,0,0
CCc1ccc(C(=O)CSC2=C(C#N)C(c3ccco3)C(C(C)=O)=C(C)N2)cc1 (centres undefined),0,-,0,0,0,-11
Cc1nc(NC(=O)c2ccccc2)sc1-c1csc(Nc2cccc(F)c2)n1,0,-,0,0,0,0
COc1ccc(O)c(C(=O)c2cc(C#N)c(=O)n(-c3ccc(Cl)cc3)c2)c1,0,0,0,0,0,0
Cc1ccc2nc3sc(C(=O)Nc4ccc(N5CCOCC5)cc4)c(N)c3cc2c1,0,-,0,0,0,0
CC1(C)C(c2ccccc2)=NC(c2ccccc2)N1O (centres undefined),0,0,0,0,0,0
COc1cccc(-c2csc(NC3OC(=O)c4c3ccc(OC)c4OC)n2)c1 (centres undefined),0,0,0,0,0,0
COc1ccc(NC(=O)c2ccccc2N2C(=O)C3C4C=CC(C5CC45)C3C2=O)c(OC)c1 (centres undefined),0,0,0,0,0,0
N#C/C(=N\Nc1cccc(F)c1)C(=O)C1CC1,0,0,0,0,6,0
CCOC(=O)C1=C(O)c2ccccc2C(=O)/C1=C\c1ccc(C)cc1,-,0,-,-,-,-
Cc1ccc(SC(C)C(=O)Nc2ccccc2-c2ccccc2)cc1 (centres undefined),0,0,0,-6.9,0,0
CC(C)c1ccc(/C=C/C(=O)NC(=S)NN2CCOCC2)cc1,0,0,0,0,0,0
COc1ccc(C2=C(CN(C)C)C(c3ccccc3)c3ccccc3O2)cc1 (centres undefined),0,0,0,-5.2!,0,0
COc1ccc(CN2C(=O)c3ccccc3C(/C=N\OCc3ccc(F)cc3)C2=O)cc1 (centres undefined),0,0,0,0,10,0
CCCn1c(SCC(=O)c2cc(C)n(-c3ccc4c(c3)OCO4)c2C)n[nH]c1=O,0,0,0,-6.7,0,0
SMILES,KCNQ1 act,KCNK3 block,hERG rescue,Kir21 block,KCNQ1 block,KCNK9 block
O=C(O)/C=C/c1cn(-c2ccccc2)nc1-c1cccc([N+](=O)[O-])c1,0,0,0,0,0,0
Fc1ccc(Oc2ccnc(Cl)n2)c(Cl)c1,0,0,0,0,0,0
CCCCCCN1C=C/C(=C\C=C(C#N)C#N)c2ccccc21,0,0,0,0,0,-7.2
CCCNC(=O)C1CC(c2ccccc2C(F)(F)F)=NO1 (centres undefined),0,0,0,0,0,0
CC1CCN(Cc2nc(-c3ccccc3)no2)CC1,0,0,0,0,0,0
CN(C)CCCN1c2ccccc2Sc2ccccc21,0,0,0,0,0,0
